Each structure is given as a SMILES string. Calls of active or inactive are those of the source. No cut-off for these calls is given here.

A word on the inhibition: it is the relative decrease from the control value, in per cent. Lower therefore signals little suppression. As a reminder, the IC50 is the concentration that gives 50% inhibition.

One test has as its system T47D. Description: Cell viability in human T47D cells at 30 uM by SRB method. Format: functional. The procedure, abridged:
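T47D cells in DMEM/F12 with 10% FCS plated at 30,000/well and left overnight at 37 °C. Compound added, 30 min preincubation, then 16 h (or 48 h) treatment at 37 °C, hypoxic (1% O2) or normoxic.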

The test system of test [1] is PC-3M. Description: Antimetastatic activity in human PC3M cells expressing calcitonin assessed as decreased cell disaggregation by spheroid disaggregation assay. Format: functional, cell-based. The procedure, abridged: (§1)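 Spheroids grown from PC-3M-CT+ single-cell suspension (5×10^4/mL, serum-free RPMI 1640) on low-attachment plates rocked at 37 °C for 2 days, reaching 150–300 μm (~4×10^4 cells). One spheroid per ECM-coated well in serum-free medium, t=0 set at 1 h after plating. Photographed, cultured 48 h at 37 °C, fixed, Diff-Quik stained, migration diameter measured by micrometer minus initial diameter. Reported as percent increase in surface area.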

The subject of test [2] is PC-3M. Description: Antimetastatic activity in human PC3M cells expressing calcitonin assessed as decreased cell migration by spheroid disaggregation assay. It counts as functional, cell-based. In short, it runs like this: as §1
The target in test [3] is T1, Hypoxia inducible factors; HIF-1-alpha, HIF-2-alpha (Homo sapiens, UniProt Q16665+Q99814). The test is described as follows: Inhibition of hypoxia-induced HIF1 activation in human T47D cells at 30 uM by cell based reporter gene assay. In short, it runs like this: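 Transfected T47D luciferase reporter assay. Compound-treated cells exposed to hypoxia (5% CO2/1% O2/94% N2), normoxia, or 10 μM 1,10-phenanthroline as hypoxia mimetic, then luciferase activity read. Constitutive pGL3 control reporter run alongside.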
For orientation: In a reporter assay the amount or activity of a reporter protein is the signal.

Test [4] relates to PC-3M. The test is described as follows: Antimetastatic activity in human PC3M cells expressing calcitonin assessed as inhibition calcitonin-induced invasion at 100 nM by Matrigel barrier assay. It counts as functional, cell-based. In short, it runs like this:
(§2)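 PC-3M-CT+ cells serum-starved 24 h, then 25×10³ cells seeded in the upper insert of Matrigel invasion chambers. Lower chamber held 90% basal RPMI plus 10% conditioned medium from cells expressing active Gαs. After 24 h, non-invaders were removed and the insert underside stained with Diff Quick. Cells counted in ≥6 fields at 100×, corrected for growth rate. Triplicate, repeated twice, mean ± SEM.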

The nature of test [5]: Antimetastatic activity in human PC3M cells expressing calcitonin assessed as decreased cell migration at 500 nM by spheroid disintegration assay relative to control. It counts as functional, PC-3M. The procedure, abridged: (§3)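 Single PC-3M-CT+ spheroids (150–300 μm, ~4×10⁴ cells, grown 2 days on a rocking shaker in serum-free RPMI) placed on ECM-coated wells in serum-free medium. t = 0 set 1 h after plating. Cultured 48 h at 37 °C, then fixed and Diff-Quik stained. Migration diameter measured by micrometer minus initial spheroid diameter. Reported as average percent increase in surface area.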

Test [6] in a line: Antimetastatic activity in human PC3M cells expressing calcitonin assessed as decreased cell disaggregation at 500 nM by spheroid disaggregation assay relative to control. It counts as functional, PC-3M. In short, it runs like this: as §3
Test [7] has as its system PC-3M. Description: Antimetastatic activity in human PC3M cells expressing calcitonin assessed as inhibition calcitonin-induced reorganization of actin fibers at 50 nM by Matrigel barrier assay. Format: functional, cell-based.
Test [8] can be described thus: Cytotoxicity against human PC3M cells. Format: functional, PC-3M.
Test [9] addresses T1, Hypoxia inducible factors; HIF-1-alpha, HIF-2-alpha. The test is described as follows: Inhibition of 1,10-phenanthroline-induced HIF1 activation in human T47D cells by cell based reporter gene assay. The procedure, abridged: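 T47D cells transfected with an HIF-1 luciferase reporter, treated with compound and stimulated with 10 μM 1,10-phenanthroline as a hypoxia mimetic. Luciferase activity measured.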

The test system of test [10] is PC-3M. The test is described as follows: Antimetastatic activity in human PC3M cells expressing calcitonin assessed as shrinkage of actin fibers at 50 nM by Matrigel barrier assay. It counts as functional, cell-based.
Test [11] deals with T1, Hypoxia inducible factors; HIF-1-alpha, HIF-2-alpha. Description: Inhibition of hypoxia-induced HIF1 activation in human T47D cells by cell based reporter gene assay. In short, it runs like this: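 T47D cells transfected with an HIF-1 luciferase reporter, treated with compound and exposed to hypoxia (5% CO₂/1% O₂/94% N₂) versus normoxia (5% CO₂/95% air). Luciferase activity measured.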

For test [12], the system named is PC-3M. Description: Antimetastatic activity in human PC3M cells expressing calcitonin assessed as inhibition of invasion at 100 nM by Matrigel barrier assay. Format: functional, cell-based. In short, it runs like this:
as §2

In turn, `C/C1=C/C(=O)O[C@@H]2C[C@@H](CC[C@H](C)/C=C\C=C\CC1)O[C@@](OC(=O)NCCBr)([C@@H]1CSC(=O)N1)C2` returned an Activity with T47D below 20%. Also, the outcome in the test with PC-3M [1] and in the test with PC-3M [2] was inactive. The compound further displayed an inhibition in [3] below 50%.

For the compound `C/C1=C/C(=O)O[C@@H]2C[C@@H](CC[C@H](C)/C=C\C=C\CC1)O[C@@](OC(=O)NCCCl)([C@@H]1CSC(=O)N1)C2`, in the test on T47D, the Activity is reported as below 20%. Besides, the result in the test on PC-3M [1] and in the test on PC-3M [2] was inactive. For the same compound, the inhibition in [3] is below 50%.

Turning to `C/C1=C/C(=O)O[C@@H]2C[C@@H](CC[C@H](C)/C=C\C=C\CC1)O[C@@](O)([C@@H]1CSC(=O)N1)C2` [LATRUNCULIN A], the result with PC-3M [4], in the test with PC-3M [7], in the test with PC-3M [10] and with PC-3M [12] was Active. Further, the Fold change in test [5] and in test [6] was 3 throughout. Besides, the Activity is listed as below 20% with T47D and 500 nM in [8]. Also, the IC50 in [9] was determined as 25 µM; in [11], 6.7 µM.

On to `C/C1=C/C(=O)O[C@@H]2C[C@@H](CC[C@H](C)/C=C\C=C\CC1)O[C@@](OC(=O)Nc1ccccc1)([C@@H]1CSC(=O)N1)C2`, for which the Activity in the test on T47D was below 20%; in the test on PC-3M [1], “Dose-dependent effect”; with PC-3M [2], “Dose-dependent effect”. In [3], the inhibition was below 50%.

`C/C1=C/C(=O)O[C@@H]2C[C@@H](CC[C@H](C)/C=C\C=C\CC1)O[C@@](OC(=O)NCc1ccccc1)([C@@H]1CSC(=O)N1)C2`: the Activity in the test with T47D is below 20%; in the test with PC-3M [1], “Dose-dependent effect”; in the test on PC-3M [2], “Dose-dependent effect”. Further, in [11], the IC50 stood at 29 µM.

On to `C/C1=C/C(=O)O[C@@H]2C[C@@H](CC[C@H](C)/C=C\C=C\CC1)O[C@@](OC(=O)NCCCCl)([C@@H]1CSC(=O)N1)C2`, for which the values for the Activity in the test with T47D, in the test with PC-3M [1] and in the test with PC-3M [2] were below 20%, “Dose-dependent effect” and “Dose-dependent effect”, respectively. In test [3], the inhibition is below 50%.

The values are drawn from ChEMBL document CHEMBL1144849, “Latrunculin A and its C-17-O-carbamates inhibit prostate tumor cell invasion and HIF-1 activation in breast tumor cells” (J Nat Prod, 2008).
